Active and inactive are the calls of the source. The calls are words filed in the database; no cut-off is given here.
Legend:
[1] = test system: Mus musculus; assay: Potentiation of serum IgG/recombinant Porphyromonas gingivalis HagB induced-immune response in BALB/c mouse at 100 ug, sc immunized on day 14 and 28 after 42 days by ELISA; format: functional, organism-based
Summary of the method: (§1)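 Mice from Frederick Cancer Research were immunized with rHagB plus adjuvant (100 or 50 μg; adjuvant given at 1.0 mg/mL as solution or suspension with antigen). Retro-orbital blood was collected before and after immunization, and serum was stored at −20 °C. ELISA plates were coated with rHagB (1 μg/mL) in borate buffered saline pH 8.2; serial two-fold serum dilutions were run in duplicate.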

[2] = test system: Mus musculus; assay: Potentiation of serum IgG/recombinant Porphyromonas gingivalis HagB induced immune response n BALB/c mouse at 100 ug, sc immunized on day 14 and 28 measured week 4 and 6 post immunization by ELISA; format: functional, organism-based; summary of the method: as §1
[3] = test system: Mus musculus; assay: Potentiation of recombinant Porphyromonas gingivalis HagB induced Th1/Th2 immune response in BALB/c mouse assessed as increase in IgG1 levels at 100 ug, sc measured at week 4 and 6 by ELISA; format: functional, organism-based; summary of the method: as §1
[4] = test system: Mus musculus; assay: Potentiation of recombinant Porphyromonas gingivalis HagB induced Th1/Th2 immune response in BALB/c mouse assessed as increase in IgG2a levels at 100 ug, sc measured at week 4 and 6 by ELISA; format: functional, organism-based; summary of the method: as §1
[5] = test system: Mus musculus; assay: Potentiation of recombinant Porphyromonas gingivalis HagB induced Th1/Th2 immune response in BALB/c mouse assessed as increase in IgG1 levels at 50 ug, sc measured at week 4 and 6 by ELISA; format: functional, organism-based; summary of the method: as §1
[6] = test system: Mus musculus; assay: Potentiation of recombinant Porphyromonas gingivalis HagB induced Th1/Th2 immune response in BALB/c mouse assessed as increase in IgG2a levels at 50 ug, sc measured at week 4 and 6 by ELISA; format: functional, organism-based; summary of the method: as §1
[7] = Toxicity in BALB/c mouse assessed as effect on body weight at 50 to 100 ug, sc measured after 41 days; format: organism-based; conditions: in vivo, 984 h
Summary of the method: (§2)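 Mice were weighed before each immunization and on day 42 after the last immunization. Adjuvant was given with rHagB antigen at 100 μg, or at 50 μg for one group.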

[8] = test system: Mus musculus; assay: Potentiation of recombinant Porphyromonas gingivalis HagB induced Th1/Th2 immune response in BALB/c mouse assessed as increase in IgG1 levels at 100 ug, sc measured at week 4 by ELISA; format: functional, organism-based; summary of the method: as §1
[9] = Toxicity in BALB/c mouse assessed as effect on body weight at 100 ug, sc measured after 41 days; format: organism-based; conditions: in vivo, 984 h; summary of the method: as §2

| Structure (SMILES) | Activity [1] | Activity [2] | Activity [3] | Activity [4] | Activity [5] | Activity [6] | Activity [7] | Activity [8] | Activity [9] |
| --- | --- | --- | --- | --- | --- | --- | --- | --- | --- |
| CCCCCCCCCCCCNC(=O)[C@H]1O[C@@H](O[C@H]2CC[C@]3(C)[C@H]4CC=C5[C@@H]6CC(C)(C)CC[C@]6(C(=O)O[C@@H]6O[C@H](C)[C@H](O)[C@H](O)[C@H]6O[C@@H]6O[C@@H](C)[C@H](O[C@@H]7OC[C@@H](O)[C@H](O[C@@H]8OC[C@@H](O)[C@H](O)[C@H]8O)[C@H]7O)[C@@H](O[C@@H]7O[C@H](CO)[C@@H](O)[C@H](O)[C@H]7O)[C@H]6O)[C@H](O)C[C@@]5(C)[C@]4(C)CC[C@H]3[C@]2(C)C=O)[C@H](O[C@@H]2O[C@H](CO)[C@H](O)[C@H](O)[C@H]2O)[C@@H](O[C@@H]2OC[C@@H](O)[C@H](O)[C@H]2O)[C@@H]1O | Active | Active | Active | Active | Active | Active | Non-Toxic | – | – |
| CCCCCCCCCCCCNC(=O)[C@H]1O[C@@H](O[C@H]2CC[C@]3(C)[C@H]4CC=C5[C@@H]6CC(C)(C)CC[C@]6(C(=O)O[C@@H]6O[C@H](C)[C@H](O)[C@H](O)[C@H]6O[C@@H]6O[C@@H](C)[C@H](O[C@@H]7OC[C@@H](O)[C@H](O[C@@H]8OC[C@](O)(CO)[C@H]8O)[C@H]7O)[C@@H](O)[C@H]6O)[C@H](O)C[C@@]5(C)[C@]4(C)CC[C@H]3[C@]2(C)C=O)[C@H](O[C@@H]2O[C@H](CO)[C@H](O)[C@H](O)[C@H]2O)[C@@H](O[C@@H]2OC[C@@H](O)[C@H](O)[C@H]2O)[C@@H]1O | inactive | – | – | inactive | – | – | – | inactive | Non-Toxic |

— ChEMBL document CHEMBL4368917, “Synthesis and Evaluation of a QS-17/18-Based Vaccine Adjuvant” (J Med Chem, 2019)
